The list is not random: actives were taken first. Their share in the collection is about 3.7%.
MPTP inh: mitochondrial permeability transition pore inhibitors, primary screen, biochemical, isolated mouse mitochondria, absorbance. inhibition, % at 10 µM. hit rate 1.4% among 360,000. Ca2+ swelling absorbance, 30 min. AID 602449, 2012;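 active = inhibition of 50% or more, scaled per plate between neutral and stimulator controls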;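 also: 0% = DMSO wells given calcium and 100% = 1 mM EGTA wells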
aDG glyco up: activators of alpha-DG glycosylation, primary screen, uHTS, Pro5-aDG cells, AlphaScreen; alpha-DG glycosylation AlphaScreen (IIH6); 0% Pro5, 100% B10-LARGE cell signal; activation, % at 10 µM; hit rate 0.22% among 360,000; AID 624168, 2012;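 active = activation of at least 8% versus controls, or a plate z-score of at least 8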;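 also: Pro5 are CHO cells carrying HIG-tagged alpha-DG that lacks glycosylation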
procasp3 activ: activators of human procaspase-3 D3A mutant, primary screen, biochemical, absorbance, PC-3 D3A mutant, single concentration | Caspase-3 (Homo sapiens), P42574 | recombinant procaspase-3 D3A, Ac-DEVD-pNA absorbance 405 nm | activation, % at 8.5 µM | hit rate 0.11% among 330,000;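 active = activation above the mean of all tested compounds plus 3 SD, cut at about 21% in these data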;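 also: 0% = DMSO alone and 100% = DMSO wells spiked with extra 5 µM PC-3 D3A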
Target sequence (P42574 whole entry D9A/D28A/D175A): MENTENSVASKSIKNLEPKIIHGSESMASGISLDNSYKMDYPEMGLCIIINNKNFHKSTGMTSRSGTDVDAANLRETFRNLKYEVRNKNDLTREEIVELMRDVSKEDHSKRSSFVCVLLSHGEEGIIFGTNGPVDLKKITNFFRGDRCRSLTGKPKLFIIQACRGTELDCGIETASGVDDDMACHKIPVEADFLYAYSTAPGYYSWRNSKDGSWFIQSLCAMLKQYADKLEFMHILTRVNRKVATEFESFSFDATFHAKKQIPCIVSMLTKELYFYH
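Compound: 8.5 µM single point, 0.8% DMSO / Material: Autoprocessing-dead procaspase-3 D3A mutant enzyme / Timing: 1 h preincubation plus 2 h reaction at 25 °C / Medium: Zinc-free HEPES/NaCl buffer with 0.01% Triton X-100 at pH 7.4 / Technique: 405 nm absorbance of p-nitroaniline, reads at 0 and 120 min / Repeats: one well per compound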
proCasp7 act: procaspase-7 activators, primary screen, counter-screen for procaspase-3 activator project, biochemical, absorbance, HTS, human; Caspase-7 (Homo sapiens), P55210; recombinant procaspase-7, Ac-DEVD-pNA absorbance 405 nm; D23A/D198A/D206A triple mutant, cannot self-cleave; scale: DMSO 0, 5 µM enzyme 100; activation, % at 8.5 µM; hit rate 0.093% among 330,000; AID 463210, 2010;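 active = percent activation above the screen-wide mean plus 3 SD, cut at about 25% in these data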
Target sequence (P55210 whole entry D23A/D198A/D206A): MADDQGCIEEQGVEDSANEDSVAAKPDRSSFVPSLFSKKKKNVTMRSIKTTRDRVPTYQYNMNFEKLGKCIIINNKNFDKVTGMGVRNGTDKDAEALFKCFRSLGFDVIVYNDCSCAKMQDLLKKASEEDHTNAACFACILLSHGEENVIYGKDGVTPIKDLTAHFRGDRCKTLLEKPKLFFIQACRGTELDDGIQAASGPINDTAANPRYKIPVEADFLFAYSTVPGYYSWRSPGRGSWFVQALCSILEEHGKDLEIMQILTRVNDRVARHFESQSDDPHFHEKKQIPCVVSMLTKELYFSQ
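buffer or medium = Zinc-free HEPES/NaCl buffer, pH 7.4 | material = Procaspase-7 triple mutant (PC-7 D3A) | input = 2 µM procaspase-7 mutant as dispensed | signal = Epi-absorbance of released pNA at 405 nm, two timepoints | timing = 1 h preincubation, 2 h reaction | replicates = singlicate compound testing | evaluation = % activation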
GRIN3A LBD mod: binders of NR3A ligand-binding domain, primary screen, biophysical, differential scanning fluorimetry, uHTS; Glutamate receptor ionotropic, NMDA 3A (GRIN3A) ligand-binding domain; NR3A LBD differential scanning fluorimetry, Tm shift; 0% = protein alone, 100% = glycine-bound protein; Tm shift relative to glycine control, % at 25 µM; hit rate 2.5% among 340,000; AID 1259313, 2017;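 active = melting temperature shift of at least 10% of the positive control shift, at one fixed dose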
MPTP counter: fluorescence retest of MPTP screen hits in isolated mitochondria, single concentration; shares compounds with MPTP inh; membrane potential, Rhodamine 123 fluorescence; inhibition, % at 10 µM; hit rate 78% among 5,000; AID 624504, 2012; in the data active = inhibition above about 22%;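 also: 0% = DMSO vehicle and 100% = positive control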
MPTP abs DR: mitochondrial permeability transition pore inhibitors, dose response, biochemical, absorbance, uHTS hits; hit rate 58% among 780; shares compounds with MPTP inh; isolated mitochondria swelling; IC50, µM; in the data active = IC50 below about 20 µM
MPTP counter DR: fluorescent counter-screen in isolated mitochondria, dose response, counter-screen for MPTP inhibitor project, biochemical, fluorescence, uHTS hits; shares compounds with MPTP inh; isolated mitochondria counterscreen, fluorescence read-out; IC50, µM; hit rate 49% among 780; AID 651564, 2012; in the data active = IC50 below about 80 µM
* = called active by the depositor.

Screening Cn1cc(Cl)c(C(=O)NC(=S)Nc2sc3c(c2C#N)CCCCC3)n1 returned MPTP inh 83*, aDG glyco up -1, procasp3 activ 2, proCasp7 act 1, GRIN3A LBD mod -1 and MPTP counter 21*.
Screening O=C(Cc1ccc(Cl)cc1Cl)Nc1ccc(OC(F)F)c(Cl)c1 returned MPTP inh 74*, aDG glyco up 1, procasp3 activ 7, proCasp7 act 8, GRIN3A LBD mod 7 and MPTP counter 84*.
CCCn1c(CN(C)Cc2ccccc2)nc2c1c(=O)n(C)c(=O)n2C was read as MPTP inh 15, aDG glyco up 3, procasp3 activ 0, proCasp7 act -12 and GRIN3A LBD mod 0.
For CN(C(=O)COC(=O)C1COc2ccccc2O1)c1c(N)n(Cc2ccccc2)c(=O)[nH]c1=O (configuration not stated) the results were MPTP inh -1, aDG glyco up 0, procasp3 activ 2, proCasp7 act 5 and GRIN3A LBD mod 2.
O=c1c(Sc2ccccc2)c(C(F)(F)F)[nH]n1-c1ccccc1 was read as MPTP inh 70*, aDG glyco up 0, procasp3 activ -3, proCasp7 act 2, GRIN3A LBD mod 4 and MPTP counter 89*.
For CCCCc1ccc(C2C3=C(CC(C)(C)CC3=O)NC3=C2C(=O)c2ccccc23)cc1 (configuration not stated) the results were MPTP inh 71*, aDG glyco up 2, procasp3 activ -2, proCasp7 act 7, GRIN3A LBD mod 4 and MPTP counter 53*.
Screening Cc1ccccc1NC(=S)NCCSc1ccc(Cl)cc1 returned MPTP inh 92*, aDG glyco up 1, procasp3 activ -11, proCasp7 act -3, GRIN3A LBD mod -4 and MPTP counter 86*.
Screening CCCC[C@@H](CNC)NC[C@H](NCCCCC1CCCCC1)C(C)C returned MPTP inh 90*, aDG glyco up 1, procasp3 activ 6, proCasp7 act -4, GRIN3A LBD mod 1, MPTP counter -23, MPTP abs DR 6.8* and MPTP counter DR >80.
Screening CCc1ccccc1OCC(=O)Nc1cccc(S(=O)(=O)NCc2ccco2)c1 returned MPTP inh 1, aDG glyco up 0, procasp3 activ -5, proCasp7 act -2 and GRIN3A LBD mod -3.
`CC1CCCN(S(=O)(=O)c2ccc(C(=O)Nc3ccccc3-c3nc4ccccc4[nH]3)cc2)C1` (configuration not stated) gave MPTP inh 90*, aDG glyco up 0, procasp3 activ -5, proCasp7 act 0, GRIN3A LBD mod 34*, MPTP counter 3, MPTP abs DR 7.2* and MPTP counter DR 4.2*.
For CN(CC(=O)Nc1ccccc1Cl)CC(=O)Nc1cccc2ccccc12 the results were MPTP inh -2, aDG glyco up 0, procasp3 activ 4, proCasp7 act 5 and GRIN3A LBD mod 0.
For Cc1ccccc1-c1nc(CN2CCC(C(=O)NC3CCN(Cc4ccccc4)CC3)CC2)c(C)o1 the results were MPTP inh 68*, aDG glyco up 2, procasp3 activ 8, proCasp7 act 8, GRIN3A LBD mod 5, MPTP counter -8, MPTP abs DR inactive and MPTP counter DR 75*.
CCN(CC)S(=O)(=O)c1ccc(C)c(NC(=S)N2CCN(c3ccccn3)CC2)c1 was read as MPTP inh 1, aDG glyco up 0, procasp3 activ -7, proCasp7 act -10 and GRIN3A LBD mod -1.
CCOC(=O)c1ccc(NC(=O)CN2C(=O)NC3(CCCCCCC3)C2=O)cc1 was read as MPTP inh 0, aDG glyco up 0, procasp3 activ 2, proCasp7 act 1 and GRIN3A LBD mod 3.
Screening CN(C(=O)c1ccc(NC(=O)Cc2cccc(NC(=O)C3CCN(C(=O)C4CCCC4)CC3)c2)cc1)C1CCCC1 returned MPTP inh -2, aDG glyco up 0, procasp3 activ -3, proCasp7 act -1 and GRIN3A LBD mod 1.
For CCC(C)c1ccc(OCC(=O)Nc2cccc(C(=O)Nc3ccc(C(=O)O)cc3)c2)cc1 (configuration not stated) the results were MPTP inh -1, aDG glyco up 0, procasp3 activ -9, proCasp7 act -6 and GRIN3A LBD mod -7.
COc1ccc(NC(=O)c2cccc(S(=O)(=O)Nc3ccc(Br)cc3)c2)cn1 was read as MPTP inh 97*, aDG glyco up 1, procasp3 activ -2, proCasp7 act -2, GRIN3A LBD mod 22* and MPTP counter 80*.
COC(=O)[C@]12CCCCC=C1N(Cc1ccc3c(c1)OCO3)C(=O)[C@H](CC(=O)NCc1ccc(OC)c(OC)c1)C2 was read as MPTP inh 1 and aDG glyco up 0.
`O=c1[nH]nc(-c2ccc(NCCO)c([N+](=O)[O-])c2)c2ccccc12` gave MPTP inh 0, aDG glyco up 0, procasp3 activ 2, proCasp7 act 7 and GRIN3A LBD mod -1.
`COc1ccccc1CNc1nc(NCc2cccc(OC)c2OC)c2sccc2n1` gave MPTP inh 51*, aDG glyco up 2 and MPTP counter 95*.
For CC1(C(=O)NS(=O)(=O)Cc2ccccc2C(F)(F)F)CCN1C(=O)c1cccc(F)c1 (configuration not stated) the results were MPTP inh 1 and aDG glyco up 0.
`Cc1cc(Cl)ccc1NC(=O)NC1CCN(S(=O)(=O)c2ccc(F)cc2)CC1` gave MPTP inh 59*, aDG glyco up 0, procasp3 activ 8, proCasp7 act -3, GRIN3A LBD mod -1 and MPTP counter 76*.
Cc1cccc(OCC(=O)Nc2nc3ccc([N+](=O)[O-])cc3s2)c1C was read as MPTP inh 69*, aDG glyco up 0, procasp3 activ -8, proCasp7 act -5, GRIN3A LBD mod -1 and MPTP counter 83*.
